B1: tRNA (parent)
chain: GUUCCGUUGGCGUAAUGGUAACGCGUCUCCCUCCUAAGGAGAAGACUGCGGGUUCGAGUCCCGUACGGAACG

Fewer inactive variants are shown than the library holds.

Variants of B1 are the subject of this data set. Put plainly: yeast fitness relative to wild type (ratio to wild type); higher = fitter; tRNA-Arg(CCU), competitive growth, 37 C, YPD. The procedure, abridged: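 Start and end populations of a pooled competition were compared by 100-nucleotide paired-end sequencing of gene amplicons. The Saccharomyces cerevisiae strains carried tRNA-Arg(CCU) gene variants at the native genomic locus, synthesised with a 3% per-site mutation rate at 69 sites, and competed in YPD at 37°C for 24 hours in six parallel replicates. Darwinian fitness relative to wild type was based on the change in genotype frequencies. Genotypes required ≥ 100 starting reads, and estimates < 0.5 were set to 0.5.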
U13A A40C: the yeast fitness stood at 0.789.

Consider U13C C22A U32A A36G A43U, for which the yeast fitness is at most 0.5.

Take U19A C27A C31A G52A G58C A70G: the yeast fitness was at most 0.5.

Take G25A G41A C61A A65U: the yeast fitness was at most 0.5.

In the case of G41C C60U U64G G67A, the yeast fitness was at most 0.5.

As to C29U A70G, the yeast fitness worked out at 0.887.

On to C29U A43C G50C C60A, for which the yeast fitness is 0.634.

On to C5A C49A G68C, for which the yeast fitness amounted to 0.536.

With G9A G18A C24A G39A A43C, the yeast fitness was determined as 0.558.

Consider G10A A37U G67C, for which the yeast fitness was 0.587.

Turning to G25U C30A C46A, the yeast fitness was determined as 0.581.

For the variant A15G C55A, the yeast fitness came to 0.727.

Consider C4U C11U U35A, for which the yeast fitness worked out at 0.523.

Consider C11G U13G C62G, for which the yeast fitness is at most 0.5.

Regarding U3G A14C C24G C60U U64A, the yeast fitness is at most 0.5.

Turning to U16A G25C G48A U59A, the yeast fitness was at most 0.5.

In the case of U13A U28A G63A G67A, the yeast fitness was at most 0.5.

Regarding C11U A14C A15G U26A C34A G63A, the yeast fitness is at most 0.5.

Take U16G C46U A65C: the yeast fitness worked out at 1.13.

Take A14G A37C A70C: the yeast fitness was determined as 0.624.

On to U8C A42G A70C, for which the yeast fitness is at most 0.5.

In the case of A42C G51A A70C, the yeast fitness was 0.578.

In the case of C22G A42C C66G G67U, the yeast fitness was at most 0.5.

Take U13A C22A A36U: the yeast fitness is at most 0.5.

For the variant C5U U8A G68A, the yeast fitness came out at 0.544.

Turning to A36U C61U G63A C66U, the yeast fitness is at most 0.5.

For U32A A40C G58C G63A, the yeast fitness was at most 0.5.

In the case of G6A C11U C55U, the yeast fitness was determined as 0.814.

For the variant A20U C34U G41A, the yeast fitness was at most 0.5.

Turning to C4G C24A A42G, the yeast fitness was at most 0.5.

Regarding U13C G58A, the yeast fitness worked out at 0.891.

Turning to U2G C11G A20U C24G A42G, the yeast fitness is at most 0.5.

For C11G C30A U35A, the yeast fitness was at most 0.5.

For G12C G25C A69U, the yeast fitness is at most 0.5.

For C5G U13A C22G C29G A40U, the yeast fitness worked out at 0.556.

U16A U19A: the yeast fitness was determined as 0.952.

For the variant C33G C62U, the yeast fitness came to 0.758.

Regarding U2G A45U G67C, the yeast fitness was at most 0.5.

In the case of C4A U28C U47C, the yeast fitness is at most 0.5.

Take U7A C29G: the yeast fitness was at most 0.5.

Turning to C11U A43C G68A, the yeast fitness was 0.545.

Turning to C5G A42U, the yeast fitness stood at 0.683.

On to U13A A15G C27U C62A G63A A70C, for which the yeast fitness was at most 0.5.

On to U8G A20G C60G C61A, for which the yeast fitness was at most 0.5.

For the variant C30U U47A C66A, the yeast fitness is at most 0.5.

Take C11U C24U: the yeast fitness is 0.852.

With C11U C24G C29U G50A G58C G63A C66U G68A, the yeast fitness was at most 0.5.

In the case of C33U C34A A43C G48A, the yeast fitness is at most 0.5.

Take A14C G17C C60U: the yeast fitness is at most 0.5.

With U7A U13A A21U A45U, the yeast fitness stood at 0.649.

As to C30A G48A U64A C66G, the yeast fitness was 0.611.

Consider C5A A15U G25A U59C, for which the yeast fitness is at most 0.5.

For G6A A37C A40G, the yeast fitness was at most 0.5.

In the case of C31A G44C G63A, the yeast fitness is at most 0.5.

As for G12C U19A C27G, the yeast fitness worked out at 0.692.

With C5A C61G, the yeast fitness came to 0.609.

Regarding C34U A65U, the yeast fitness was 0.574.

Regarding G18C A36U C55U U59A, the yeast fitness was at most 0.5.

Take A15U C34A: the yeast fitness amounted to 0.707.

For U3C C11A C27G C33A A43C C46A, the yeast fitness is 0.687.

On to U3A A69U, for which the yeast fitness worked out at 0.999.

On to U3A C11G G41C G58C, for which the yeast fitness was 0.733.

As for C11A G63A, the yeast fitness worked out at 0.681.

On to G10A C22U U47C, for which the yeast fitness was at most 0.5.

On to A15G G41A A43U G50C, for which the yeast fitness is at most 0.5.

On to C11A C27G C55U, for which the yeast fitness is at most 0.5.

For the variant U59A G67A, the yeast fitness was 0.799.

Consider C4U C5A A15U C34U U54C C62U, for which the yeast fitness was at most 0.5.

For A21G C33G A40G, the yeast fitness is 0.562.

Regarding C24A A36G C61U, the yeast fitness was at most 0.5.

As for C5A G39A, the yeast fitness was determined as 0.83.

Regarding C5U G50C G67A, the yeast fitness was at most 0.5.

For the variant G63A G67A A69G, the yeast fitness is at most 0.5.

For C22A U32A C33U G39A A43C A69C, the yeast fitness was at most 0.5.

Consider G6A C11A C49U A65G, for which the yeast fitness was at most 0.5.

In the case of U16A C46G, the yeast fitness stood at 0.951.

Consider A15U U47G A57C, for which the yeast fitness was at most 0.5.

As to U8A U26C, the yeast fitness came to 0.646.

As for G9C A37G G41A G50A, the yeast fitness came to 0.532.

Regarding C22A C62A, the yeast fitness turned out to be 0.785.

C22G A37U A57C: the yeast fitness is at most 0.5.

U2G C55G: the yeast fitness was 0.532.

For the variant C55G G63C, the yeast fitness was found to be 0.636.

For the variant C5U C34A U53A, the yeast fitness turned out to be 0.562.

Turning to A14U A20C C27U U35C G48A C62A, the yeast fitness is at most 0.5.

Regarding G23A A57G, the yeast fitness was determined as 0.715.

Turning to G9A C29A A42C C55U, the yeast fitness is at most 0.5.

Consider U19A C27U A57G, for which the yeast fitness came out at 0.725.

In the case of C33U A45U, the yeast fitness came to 0.837.

C4U C11A U28A C31U G51C G56A: the yeast fitness was at most 0.5.

As for A20U C31U G56A C61U, the yeast fitness was at most 0.5.

Regarding A20U C29G U47C C49G G63C, the yeast fitness is at most 0.5.

For the variant U7A U16C G17A C29U C31A G51U C66G G67U, the yeast fitness is at most 0.5.

As to U2G C5A, the yeast fitness came to 0.725.

Take G9C A20C C66A: the yeast fitness is 0.601.

As to U3A A57G, the yeast fitness was found to be 0.776.

Turning to U32C A36U C61G, the yeast fitness is at most 0.5.

Regarding G6A A14U C31G G38A, the yeast fitness is at most 0.5.

As for G9A U13A A69U, the yeast fitness came to 0.811.

For C4U C30A C66U, the yeast fitness turned out to be 0.82.

On to C11A A42G C49U A65C, for which the yeast fitness is at most 0.5.

C24G G25C C66A: the yeast fitness was at most 0.5.

With G38A A40U A65G, the yeast fitness is at most 0.5.

In the case of A15U C49G G68C, the yeast fitness is at most 0.5.

In the case of C5A G6C G63A, the yeast fitness was at most 0.5.

For the variant U8A A42C G52C, the yeast fitness is at most 0.5.

For the variant G12C U13C A40U G58C, the yeast fitness was at most 0.5.

As for U7C C33G A70G, the yeast fitness amounted to 0.57.

Turning to C24U A45G C49U, the yeast fitness was 0.931.

As to A14G C30G A45G, the yeast fitness is 0.585.

For the variant C66U A70C, the yeast fitness came out at 0.895.

Consider G23A C24U, for which the yeast fitness was 0.94.

As for G44A C55U A69C, the yeast fitness was determined as 0.585.

As to C5U C24U U32A C55G A69U, the yeast fitness was at most 0.5.

Consider G25A U54A C66A, for which the yeast fitness is at most 0.5.

Regarding U3C G52A, the yeast fitness stood at 0.743.

Regarding G6A A14U A57G U59C, the yeast fitness is at most 0.5.

On to C55G A65G C66G, for which the yeast fitness worked out at 0.567.

U13G C27A C30A A57C: the yeast fitness is at most 0.5.

As to G10C A37U G52A C66U, the yeast fitness was at most 0.5.

G38C G67A: the yeast fitness worked out at 0.769.

As for G18C G38A A43U A45G A57G U59C, the yeast fitness was at most 0.5.

U7A C27G C34U: the yeast fitness was at most 0.5.

Turning to C11A A14G U19G A43C U53A, the yeast fitness is at most 0.5.

Regarding A14C G58A, the yeast fitness came to 0.868.

Regarding U7A C11U C30U U59A A69C, the yeast fitness is at most 0.5.

As for U26C G51A, the yeast fitness came out at 0.774.

As to U32C G39U, the yeast fitness turned out to be 0.911.

As for G17C G48C, the yeast fitness worked out at 0.709.

For U2C C11U G12A A15G, the yeast fitness is at most 0.5.

As to C5G U16C C24U, the yeast fitness was at most 0.5.

Consider U8C C11U, for which the yeast fitness is 1.02.

U8C C30A C31U U54C: the yeast fitness is at most 0.5.

For the variant C33A A37U C62A A70C, the yeast fitness was 0.605.

In the case of C30G U64A A70C, the yeast fitness was at most 0.5.

As for U3C C31U C34U U35A U53A G58A G68A, the yeast fitness is at most 0.5.

As for G9A C24A C55A, the yeast fitness is at most 0.5.

As to U16G A42U, the yeast fitness amounted to 0.994.

Regarding U3G C66G, the yeast fitness turned out to be 0.712.

For G6C G17A A36U C46A C49U C66A, the yeast fitness was at most 0.5.

Turning to C4U A43U, the yeast fitness was 0.963.

As to G9C A14G C66U, the yeast fitness was at most 0.5.

In the case of G52A A65C, the yeast fitness came out at 0.848.

On to A14G C31A C34G A43C, for which the yeast fitness was at most 0.5.

Regarding A21C C29U C31G A43U, the yeast fitness amounted to 0.612.

Take C31G G44C G67C: the yeast fitness is at most 0.5.

With A57C U64C, the yeast fitness is 0.564.

Consider C4G G6A C22G C62U A70C, for which the yeast fitness was at most 0.5.

Regarding C29G C49U A65C, the yeast fitness was at most 0.5.

As for U8G A21G C27A U35A C62A A65C, the yeast fitness is 0.568.

U26C C31G: the yeast fitness came to 0.875.

In the case of A14G G23A U47C, the yeast fitness was at most 0.5.

Turning to C31U C33U A40U A45G, the yeast fitness is 0.575.

For C4A C60A, the yeast fitness is 0.676.

Regarding A21U C34A, the yeast fitness is 0.573.

As to A37G A43U A65C, the yeast fitness turned out to be 0.627.

Regarding U16C C24U U53C C60G, the yeast fitness worked out at 0.559.

As for C4G C22U C49A, the yeast fitness was at most 0.5.

As for G10C U26A C33U U53C, the yeast fitness is 0.576.

U26C A40C C46U A65G G68C: the yeast fitness is at most 0.5.

With G18C C22U C34G, the yeast fitness amounted to 0.688.

Consider C4U U13A U59A, for which the yeast fitness was 0.811.

For the variant A43G C60A C66G, the yeast fitness is at most 0.5.

On to U26G C29G A45C, for which the yeast fitness is at most 0.5.

In the case of U2G C34U U35C, the yeast fitness is at most 0.5.

Consider G41A C62A A70C, for which the yeast fitness was at most 0.5.

For A21U G56C G63A U64C G67C A69U, the yeast fitness was at most 0.5.

The values above are taken from the RNAGym collection of RNA variant scans (doi:10.1126/science.aae0568).
